KCNK3 inh = human KCNK3 channel inhibition, primary screen; B-score at 10 µM; CHO-KCNK3 thallium flux, FluxOR fluorescence; stronger effect = lower value; AID 602410; O14649; actives 0.84% (n = 340,000);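 active means B-score under library mean minus 4 SD, starting fluorescence ratio at most library mean plus 5 SD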;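 further: more negative B-score means stronger inhibition of thallium flux through KCNK3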
KCNQ1 act = potentiates or activates the human KCNQ1 potassium channel | actives 0.35% (n = 310,000) | AID 2648 | P51787 | B-score at 10 µM | CHO-K1 KCNQ1, thallium flux FluxOR fluorescence; stronger effect = higher value;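 active means fluorescence ratio B-score, a plate-corrected score, at least three library SD, with initial intensity B-score within 5 SD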
Target sequence (P51787 whole entry, looked up): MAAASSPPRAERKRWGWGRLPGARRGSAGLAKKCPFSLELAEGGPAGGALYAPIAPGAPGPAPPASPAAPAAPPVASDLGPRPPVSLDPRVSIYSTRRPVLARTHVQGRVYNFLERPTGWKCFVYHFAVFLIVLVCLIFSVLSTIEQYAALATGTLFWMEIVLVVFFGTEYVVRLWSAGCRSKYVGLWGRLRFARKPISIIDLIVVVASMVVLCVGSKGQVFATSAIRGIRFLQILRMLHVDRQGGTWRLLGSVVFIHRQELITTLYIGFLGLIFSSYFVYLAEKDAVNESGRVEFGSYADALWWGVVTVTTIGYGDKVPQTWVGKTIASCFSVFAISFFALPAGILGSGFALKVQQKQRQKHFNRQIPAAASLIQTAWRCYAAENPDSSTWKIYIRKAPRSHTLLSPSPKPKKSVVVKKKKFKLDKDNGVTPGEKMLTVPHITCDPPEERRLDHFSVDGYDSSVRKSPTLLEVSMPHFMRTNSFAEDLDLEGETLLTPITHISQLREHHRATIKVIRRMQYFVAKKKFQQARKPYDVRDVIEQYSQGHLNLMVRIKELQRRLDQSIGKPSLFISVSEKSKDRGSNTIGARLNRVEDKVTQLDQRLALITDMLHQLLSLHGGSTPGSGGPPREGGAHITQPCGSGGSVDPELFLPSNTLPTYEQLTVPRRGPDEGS
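Assay system: CHO-K1 cells stably expressing KCNQ1; Medium: assay buffer with matched DMSO; Also added: K+/Tl+ depolarizing stimulus; Dosing: single dose; Timing: dye 90 min, compound 20 min, room temperature; Measured by: kinetic FluxOR thallium fluorescence, 10-s 1-Hz baseline, 110-s post-stimulus read; Read-out: peak-minus-minimum fluorescence over initial fluorescence, negative-control normalized, B-scored.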
KCNQ1 block = human KCNQ1 channel inhibition. P51787. CHO-K1 KCNQ1, FluxOR thallium flux fluorescence; stronger effect = higher value. B-score at 10 µM. actives 1.3% (n = 310,000);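 active means compounds whose thallium flux B-score, printed positive for inhibition, exceeds three library SD while starting fluorescence stays within three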;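 further: channel opened by potassium depolarization with thallium stimulus after 20 min compound exposure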
Kir21 block = Kir2.1 (mouse) channel inhibition. P35561. HEK293-Kir2.1, FluxOR thallium flux fluorescence; stronger effect = lower value. B-score at 10 µM. actives 0.85% (n = 310,000). AID 1672;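 active means fluorescence ratio B-score at or below minus 3 SD of library scores, with starting-brightness B-score within 2 SD, cut at about -4.2 in these data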;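 further: channel flux triggered by added potassium and thallium sulfate stimulus; B-score of peak minus minimum fluorescence over baseline after thallium stimulus; more negative B-score means stronger Kir2.1 block with less thallium influx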
hERG protect = shields human hERG channel from block by proarrhythmic agents | Q12809 | CHO-hERG, FluxOR thallium flux, dofetilide IC70 present | activation (rescue from dofetilide block), less the hit threshold, % at 10 µM | actives 0.51% (n = 310,000) | AID 1511;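 active means activation above the mean of controls blocked by dofetilide plus 5 SD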;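 further: thallium influx through hERG after potassium depolarization seen as dye fluorescence rise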
KCNK9 inh = human KCNK9 channel inhibition | Q9NPC2 | HEK293 KCNK9, FluxOR thallium flux fluorescence; stronger effect = lower value | B-score at 10 µM | actives 1.2% (n = 310,000) | AID 488922;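 active means ratio B-score over 3 SD below the library mean, with starting fluorescence within 5 SD of its mean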;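 further: negative B-score means less thallium flux so channel inhibition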
KCNK9 block conf = confirmation of human KCNK9 potassium channel inhibitors; HEK293 KCNK9 cells, FluxOR thallium flux fluorescence; inhibition, % at 10 µM; shares compounds with KCNK9 inh; actives 43% (n = 4,900); AID 492992;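 active means thallium signal inhibited by more than 5 SD of the compound-free buffer control wells, on both duplicate plates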;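 further: 0% = assay buffer control wells without compound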
Kir2-1 spec = selectivity of KCNK9 modulators against mouse Kir2.1; actives 4% (n = 4,900); shares compounds with KCNK9 inh; Kir2.1 cells, FluxOR thallium flux fluorescence; AID 492993; inhibition, % at 10 µM;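 active means thallium signal drop more than 5 SD beyond the mean of the no-compound control wells, seen in both duplicate plates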;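 further: signal is fluorescence rise after thallium addition divided by baseline fluorescence; plate controls were assay buffer only for no effect and full block by chlorpromazine control for full effect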
HEK293 Tl ctr = non-induced cell nonspecific activity of KCNK9 modulators; shares compounds with KCNK9 inh; non-induced KCNK9-HEK293, FluxOR thallium flux; inhibition, % at 10 µM; actives 40% (n = 4,900); AID 492997;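 active means thallium signal drop beyond 5 SD of the untreated control mean, on both duplicate plates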;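 further: plate controls were buffer only IC0 wells for no effect and SID17386958 at its maximal inhibitory level for full effect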
Starred values were filed as active, the others as inactive; i = inactive; x = no result given. An excerpt weighted towards active compounds, which were near 3.7% of everything screened.

SMILES	KCNK3 inh	KCNQ1 act	KCNQ1 block	Kir21 block	hERG protect	KCNK9 inh	KCNK9 block conf	Kir2-1 spec	HEK293 Tl ctr
O=S(=O)(c1cc(F)ccc1F)N1CCN2CCCC2C1 (stereo not drawn)	i	i	i	0.43	-8	i	x	x	x
NS(=O)(=O)c1ccc(NCc2cc(Cl)ccc2OCc2ccccc2F)cc1	i	i	i	-0.57	-8	-15*	50%*	i	41%*
Cc1cc(C)cc(CC2CC(=O)N(c3cc(C)ccc3C)C2=O)c1 (stereo not drawn)	i	i	i	-1.9	-3	i	i	i	i
COc1ccc(C2=NOC(C)(c3nnc(-c4ccccc4)o3)C2)cc1 (stereo not drawn)	i	i	i	-0.06	-3	i	x	x	x
COCc1ccc(C(=O)N2CCCC(C(=O)c3cc(F)ccc3F)C2)s1 (stereo not drawn)	i	i	i	-0.84	0	i	x	x	x
CSc1ccc(CN(C)C(=O)C23CC4CC(CC(Cl)(C4)C2)C3)cc1	i	i	i	0.27	-5	i	x	x	x
Cc1[nH]n(-c2ccccc2)c(=O)c1N=Nc1ccc(C(=O)O)cc1	i	i	i	-0.21	-1	i	x	x	x
Cc1ccc(CCC2C3=C(CCCC3=O)OC3=C2C(=O)CCC3)cc1	i	i	i	-1.1	-3	i	x	x	x
COc1ccccc1CNC(=O)COC(=O)CSc1ccc(C)c(C)c1	i	x	x	x	x	x	x	x	x
O=C1CCC(c2ccccc2)=NN1	i	i	i	0.92	-12	i	x	x	x
COC(=O)c1ccccc1NC(=O)Cn1cnc2ccc(S(=O)(=O)N3CCC(C)CC3)cc2c1=O	i	i	i	1.4	-1	i	x	x	x
O=c1c2ccccc2nc(/C=C/c2ccccc2)n1CCCO	i	i	i	2.7	-7	i	x	x	x
COC(=O)c1sc(NC(=O)c2oc3ccccc3c2C)nc1C	i	i	i	0.32	-2	i	x	x	x
Cc1ccccc1-c1ocnc1C(=O)Nc1ccccc1NC(=O)c1ccccn1	i	i	i	-1.4	-13	-8.7*	38%*	i	i
CCc1ccc(N=C2NC(=O)/C(=C/c3cc(OC)c(O)c(OC)c3)S2)cc1	i	i	i	-0.11	-11	-8.8*	i	i	34%*
CC1(C)Cc2c(cnn2-c2ccccc2)C(=O)/C1=N\NC(=O)c1ccccc1O	i	i	i	0.75	-5	i	x	x	x
CCOC(=O)c1cnn(-c2nc(SC)nc3sc4c(c23)CCCC4)c1N	i	12*	i	3.4	9.2*	-16*	66%*	i	33%*
COc1ccc(-c2noc(=O)n2CC(=O)N2CCC(Cc3ccccc3)CC2)cc1	i	i	i	0.68	-11	i	x	x	x
CC(=O)OCC(=O)[C@@]12OC(C)(C)O[C@@H]1C[C@H]1[C@@H]3C[C@H](F)C4=CC(=O)C=C[C@]4(C)[C@@]3(F)[C@@H](O)C[C@@]12C	x	i	i	0.96	1	i	x	x	x
CSCCC(NC(=O)/C(=C/c1ccco1)NC(=O)c1ccco1)C(=O)O (stereo not drawn)	i	i	i	-0.72	-10	i	x	x	x
Cc1ccccc1OCCN1CCC(Cc2ccccc2)CC1	i	i	i	-1.9	-14	i	i	i	i
CC(C)N1CCc2c(sc(NC(=O)c3ccc(C(=O)c4ccccc4)cc3)c2C(N)=O)C1	i	i	i	-0.61	-29	i	x	x	x
